Among the data in ChEMBL document CHEMBL1122980, “Stereoselective metabolism of conformational analogues of warfarin by beta-naphthoflavone-inducible cytochrome P-450” (J Med Chem, 1985) are RPF and Metabolism rate values, retold here.

SMILES strings stand for the structures.

The series is filed under the species Rattus norvegicus. As to the kind of experiment: Rate of metabolism in liver microsomes (BNF treated rats). Format: ADME. The method in brief:
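Liver microsomes pooled from three male Sprague–Dawley rats (140–170 g) given BNF ip (80 mg/kg in corn oil) daily for 3 days, taken on day 4. Microsomal protein 2 mg/mL. Substrate added after 2-min equilibration, 200 μg/mL in acetone, or warfarin also in pH 7.4 phosphate buffer. Incubated 20 min at 37 °C, triplicate. Hydroxy metabolites quantified by GC/MS against deuterated internal standards. Rates given per nmol P-450 per min, mean ±SD.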
(In general: Liver microsomes are vesicles of endoplasmic reticulum, rich in cytochrome P450 enzymes.)
Regarding `CO[C@]1(C)C[C@H](c2ccccc2)c2c(c3ccc(O)cc3oc2=O)O1`, the RPF is 12.8 pM nM-1.

Regarding `CO[C@]1(C)C[C@@H](c2ccccc2)c2c(c3cccc(O)c3oc2=O)O1`, the RPF is on record as 42.8 pM nM-1. Consider `COC1(C)C[C@H](c2ccccc2)c2c(c3cc(O)ccc3oc2=O)O1` (some centres undefined), for which the RPF is 20.3 pM nM-1. As to `CO[C@]1(C)C[C@@H](c2ccccc2)c2c(c3ccc(O)cc3oc2=O)O1`, the RPF is 14.9 pM nM-1. Still for that read-out and setting: under `CO[C@]1(C)C[C@H](c2ccccc2)c2c(c3cccc(O)c3oc2=O)O1` stands 14.9 pM nM-1.

On to `CO[C@]1(C)C[C@@H](c2ccc(O)cc2)c2c(c3ccccc3oc2=O)O1`, for which the RPF was 73.5 pM nM-1. With `CO[C@@]1(C)C[C@H](c2ccccc2)c2c(c3cccc(O)c3oc2=O)O1`, the RPF is recorded as 15.1 pM nM-1. Take `COC1(C)C[C@H](c2ccc(O)cc2)c2c(c3ccccc3oc2=O)O1` (some centres undefined): the RPF was 76.2 pM nM-1.

Take `CO[C@]1(C)C[C@H](c2ccc(O)cc2)c2c(c3ccccc3oc2=O)O1`: the RPF is recorded as 52 pM nM-1. In the case of `CO[C@]1(C)C[C@@H](c2ccccc2)c2c(c3cc(O)ccc3oc2=O)O1`, the RPF is given as 24.1 pM nM-1.

Regarding `CO[C@@]1(C)C[C@@H](c2ccccc2)c2c(c3cccc(O)c3oc2=O)O1`, the RPF is recorded as 34.6 pM nM-1.

Turning to `COC1(C)C[C@@H](c2ccccc2)c2c(c3ccc(O)cc3oc2=O)O1` (some centres undefined), the RPF is 13.9 pM nM-1.

`COc1c([C@H](CC(C)=O)c2ccc(O)cc2)c(=O)oc2ccccc12`: the RPF was 85.3 pM nM-1. On the same count and under the same terms, to `COc1c([C@H](CC(C)=O)c2ccccc2)c(=O)oc2ccc(O)cc12` belongs 11.5 pM nM-1; to `COc1c([C@H](CC(C)=O)c2ccccc2)c(=O)oc2cc(O)ccc12`, 8.3 pM nM-1; to `COc1c([C@@H](CC(C)=O)c2ccccc2)c(=O)oc2cc(O)ccc12`, 31.2 pM nM-1. Regarding `COc1c([C@@H](CC(C)=O)c2ccc(O)cc2)c(=O)oc2ccccc12`, the RPF is 47.8 pM nM-1.

Take `COc1c([C@@H](CC(C)=O)c2ccccc2)c(=O)oc2ccc(O)cc12`: the RPF was 19.1 pM nM-1. The same measure, in the same setting: under `COC1(C)C[C@H](c2ccccc2)c2c(c3ccc(O)cc3oc2=O)O1` (some centres undefined) stands 19.3 pM nM-1. `CC(=O)C[C@H](c1ccccc1)c1c(O)c2cc(O)ccc2oc1=O` gave a Metabolism rate of 113.7 pmol/min/nmol P-450 and an RPF of 102 pmol/min/nmol. `CC(=O)C[C@H](c1ccc(O)cc1)c1c(O)c2ccccc2oc1=O` gave a Metabolism rate of 22.4 pmol/min/nmol P-450. In the case of `COC1(C)C[C@@H](c2ccccc2)c2c(c3cc(O)ccc3oc2=O)O1` (some centres undefined), the RPF is listed as 14.8 pM nM-1. With `CC(=O)C[C@@H](c1ccccc1)c1c(O)c2ccc(O)cc2oc1=O`, the Metabolism rate came to 216.8 pmol/min/nmol P-450 and the RPF was 195 pmol/min/nmol. The molecule `CC(=O)C[C@@H](c1ccccc1)c1c(O)c2cc(O)ccc2oc1=O` came in with a Metabolism rate of 41.2 pmol/min/nmol P-450 and an RPF of 37.1 pmol/min/nmol.

Take `CC(=O)C[C@@H](c1ccc(O)cc1)c1c(O)c2ccccc2oc1=O`: the Metabolism rate turned out to be 13.7 pmol/min/nmol P-450.

As for `COC1(C)C[C@@H](c2ccc(O)cc2)c2c(c3ccccc3oc2=O)O1` (some centres undefined), the RPF was 64.8 pM nM-1.
